# ChEMBL document CHEMBL4346672, “Antimicrobial and KPC/AmpC inhibitory activity of functionalized benzosiloxaboroles” (Eur J Med Chem, 2019)
# Calls of active or inactive are those of the source. The calls are words filed in the database; no cut-off is given here.
# Assays:
# Klebsiella pneumoniae [1] = assay: Antibacterial activity against Klebsiella pneumoniae ATCC 13883 measured after 18 hrs by CLSI broth dilution method; assay type: functional; conditions: ATCC 13883, 18 h
# Procedure, shortened: (§1)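 Broth MIC in Mueller-Hinton II broth following CLSI, compounds dissolved in DMSO. Strains subcultured twice on tryptic soy agar before testing. Growth read after 35 °C, 18 h.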
# Escherichia coli [2] = assay: Inhibition of beta lactamase KPC-3 in Escherichia coli 82 TR assessed as potentiation of meropenem-induced antibacterial activity by measuring meropenem MIC at 16 mg/L incubated for 18 hrs by broth dilution method (reference value: 2 mg/L)
# Escherichia coli [3] = assay: Antibacterial activity against Escherichia coli ATCC 25922 assessed as fold reduction of MIC in presence of efflux pump inhibitor PAbetaN incubated for 18 hrs by CLSI broth microdilution method; assay type: functional
# Procedure, shortened: (§2)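 MICs determined with and without PAβN at 50 mg/L in Mueller-Hinton broth containing 1 mM MgSO₄. 2-fold serial dilutions per CLSI. Fold change taken from the paired MICs after 35 °C, 18 h.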
# Acinetobacter baumannii [4] = assay: Antibacterial activity against Acinetobacter baumannii ATCC 19606 assessed as fold reduction of MIC in presence of efflux pump inhibitor PAbetaN incubated for 18 hrs by broth microdilution method; assay type: functional; procedure, shortened: as §2
# Serratia marcescens [5] = conditions: ATCC 13880
# Pseudomonas aeruginosa [6] = assay: Inhibition of beta lactamase AmpC in Pseudomonas aeruginosa MUW 700 assessed as potentiation of ceftazidime-induced antibacterial activity by measuring diameter of zone inhibition at 0.3 mg incubated for 18 hrs in presence of 30 ug ceftazidime by CLSI disc diffusion method (Rvb=11 mm)
# Procedure, shortened: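 AmpC combination disc test on Mueller-Hinton agar, following EUCAST guidance and Yagi et al. Inhibition zones were compared between a CAZ-30 disc and a ceftazidime disc plus agent or PBA, each at 0.3 mg per disc. Plates were incubated at 35 °C for 18 h. A zone difference of at least 5 mm was counted as inhibition.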
# [7] = tested on: Klebsiella pneumoniae ATCC BAA-1705; assay: Inhibition of beta lactamase KPC in Klebsiella pneumoniae ATCC BAA 1705 assessed as potentiation of meropenem-induced antibacterial activity by measuring diameter of zone inhibition at 0.3 mg incubated for 18 hrs in presence of 10 ug meropenem by CLSI disc diffusion method (Rvb=[…] mm)
# Candida parapsilosis = assay: Antifungal activity against Candida parapsilosis ATCC 22019 assessed as diameter of zone inhibition incubated for 24 hrs by CLSI disc diffusion method; assay type: functional
# Procedure, shortened: (§3)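 Yeast disc diffusion on Mueller-Hinton agar supplemented with 2% glucose and 0.5 mg/L methylene blue. Compounds in DMSO. Yeasts subcultured on Sabouraud dextrose agar before testing. Zones read after 35 °C, 24 h.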
# [8] = tested on: Staphylococcus epidermidis; assay: Antibacterial activity against Staphylococcus epidermidis ATCC 12228 assessed as diameter of zone inhibition measured after 18 hrs by CLSI disc diffusion method; assay type: functional
# Procedure, shortened: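 Disc diffusion on Mueller-Hinton II agar. Compounds dissolved in DMSO. Strains stored at -80 °C and subcultured twice on tryptic soy agar before testing. Inhibition zones read after 35 °C, 18 h.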
# Proteus mirabilis = assay: Antibacterial activity against Proteus mirabilis ATCC 12453 assessed as fold reduction of MIC in presence of efflux pump inhibitor PAbetaN incubated for 18 hrs by broth microdilution method; assay type: functional; procedure, shortened: as §2
# Klebsiella pneumoniae [9] = conditions: ATCC 13883
# [10] = tested on: Meyerozyma guilliermondii; assay: Antifungal activity against Candida guilliermondii IBA 155 assessed as decrease in fungal cell growth at 0.78 to 12.5 mg/L incubated for 24 hrs by CLSI broth dilution method; assay type: functional; conditions: IBA 155, 24 h
# Procedure, shortened: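 Yeast broth dilution in RPMI 1640 with 2% glucose, compounds in DMSO. Yeasts pre-grown on Sabouraud dextrose agar. Growth read after 35 °C, 24 h.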
# Klebsiella pneumoniae [11] = assay: Antibacterial activity against Klebsiella pneumoniae ATCC 13883 assessed as fold reduction of MIC in presence of efflux pump inhibitor PAbetaN incubated for 18 hrs by broth microdilution method; assay type: functional; procedure, shortened: as §2
# Acinetobacter baumannii [12] = assay: Inhibition of beta lactamase OXA-24 in Acinetobacter baumannii 181 assessed as potentiation of meropenem-induced antibacterial activity by measuring meropenem MIC at 16 mg/L incubated for 18 hrs by broth dilution method (reference value: […] mg/L)
# Serratia marcescens [13] = assay: Antibacterial activity against Serratia marcescens ATCC 13880 assessed as fold reduction of MIC in presence of efflux pump inhibitor PAbetaN incubated for 18 hrs by broth microdilution method; assay type: functional; procedure, shortened: as §2
# [14] = tested on: Staphylococcus epidermidis; assay: Antibacterial activity against Staphylococcus epidermidis ATCC 12228 measured after 18 hrs by CLSI broth dilution method; assay type: functional; conditions: ATCC 12228, 18 h; procedure, shortened: as §1
# Candida tropicalis = assay: Antifungal activity against Candida tropicalis IBA 171 assessed as diameter of zone inhibition incubated for 24 hrs by CLSI disc diffusion method; assay type: functional; procedure, shortened: as §3
# Saccharomyces cerevisiae = assay: Antifungal activity against Saccharomyces cerevisiae ATCC 9763 assessed as decrease in fungal cell growth at 0.78 to 12.5 mg/L incubated for 24 hrs by CLSI broth dilution method; assay type: functional; conditions: ATCC 9763, 24 h
# Procedure, shortened: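 Yeast strain subcultured on Sabouraud dextrose agar for 24–48 h at 30 °C before testing. Compounds dissolved in DMSO.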
# [15] = tested on: Klebsiella pneumoniae ATCC BAA-1705; assay: Inhibition of beta lactamase KPC-2 in Klebsiella pneumoniae ATCC BAA 1705 assessed as potentiation of ceftazidime-induced antibacterial activity by measuring ceftazidime MIC at 16 mg/L incubated for 18 hrs by broth dilution method
# Burkholderia cepacia = assay: Antibacterial activity against Burkholderia cepacia ATCC 25416 measured after 18 hrs by CLSI broth dilution method; assay type: functional; conditions: ATCC 25416, 18 h; procedure, shortened: as §1
# Enterococcus faecalis = assay: Antibacterial activity against Enterococcus faecalis ATCC 29212 measured after 18 hrs by CLSI broth dilution method; assay type: functional; conditions: ATCC 29212, 18 h; procedure, shortened: as §1
# Pseudomonas aeruginosa [16] = assay: Antibacterial activity against Pseudomonas aeruginosa ATCC 27853 measured after 18 hrs by CLSI broth dilution method; assay type: functional; conditions: ATCC 27853, 18 h; procedure, shortened: as §1
# [17] = tested on: Stenotrophomonas maltophilia; assay: Bactericidal activity against Stenotrophomonas maltophilia ATCC 13637 measured after 18 hrs by CLSI broth dilution method; assay type: functional; conditions: ATCC 13637, 18 h
# Procedure, shortened: (§4)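 Strains stored at -80 °C and subcultured twice on tryptic soy agar before testing. Compounds dissolved in DMSO. […] MBC then determined per CLSI recommendations.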
# [18] = tested on: Staphylococcus epidermidis; assay: Bactericidal activity against Staphylococcus epidermidis ATCC 12228 measured after 18 hrs by CLSI broth dilution method; assay type: functional; conditions: ATCC 12228, 18 h; procedure, shortened: as §4
# Staphylococcus aureus = assay: Bactericidal activity against Staphylococcus aureus ATCC 6538P measured after 18 hrs by CLSI broth dilution method; assay type: functional; procedure, shortened: as §4
# [19] = Cytotoxicity against human MRC5 cells assessed as cell viability at 8 ug/ml incubated for 72 hrs by MTT assay; assay type: cell-based; conditions: read-out: Activity
# Procedure, shortened: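 MRC-5 pd30 human fibroblasts grown in MEM with 10% FBS, 2 mM L-glutamine, penicillin/streptomycin and 1% non-essential amino acids at 37 °C, 5% CO2. Exponentially growing cells trypsinized and seeded at 8×10^3 cells/well, then dosed 18 h later with 2-fold dilutions (0.5% DMSO final) for 72 h. MTT (1 mg/ml final) added for 1 h at 37 °C, formazan dissolved in DMSO, OD read at 570 nm. Four replicates, expressed as % viable versus control.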
SMILES,MIC (Klebsiella pneumoniae [1]) [µg/mL],MIC (Escherichia coli [2]) [µg/mL],fold change (FC) (Escherichia coli [3]),fold change (FC) (Acinetobacter baumannii [4]),DIZ (Serratia marcescens [5]),inhibition zone (IZ) (Pseudomonas aeruginosa [6]) [mm],inhibition zone (IZ) [7] [mm],diameter of the inhibition zone (DIZ) (Candida parapsilosis),diameter of the inhibition zone (DIZ) [8] [mm],fold change (FC) (Proteus mirabilis),DIZ (Klebsiella pneumoniae [9]),MIC [10] [µg/mL],fold change (FC) (Klebsiella pneumoniae [11]),fold change (FC) (Serratia marcescens [13]),MIC [14] [µg/mL],diameter of the inhibition zone (DIZ) (Candida tropicalis),MIC (Saccharomyces cerevisiae) [µg/mL],MIC (Burkholderia cepacia) [µg/mL],MIC (Enterococcus faecalis) [µg/mL],MIC (Pseudomonas aeruginosa [16]) [µg/mL],further results
C[Si]1(C)OB(O)c2c(F)c(F)c(F)c(F)c21,> 400,2,32,4,inactive,11,13,21 mm,17,2,inactive,50,16,4,100,13 mm,25,> 400,200,> 400,MIC (Acinetobacter baumannii [12]): > 64 µg/mL; MIC [15]: 64 µg/mL
C[Si]1(C)OB(O)c2c(F)c3c(c(F)c21)B(O)OC3,200,2,8,8,inactive,11,12,inactive,35,4,inactive,> 400,16,16,6.25,inactive,> 400,50,25,> 400,MIC (Acinetobacter baumannii [12]): > 64 µg/mL; MIC [15]: 64 µg/mL; MBC [17]: 400 µg/mL
C[Si]1(C)OB(O)c2ccc(B(O)O)cc21,> 400,0.25,8,2,inactive,18,18,inactive,32,4,inactive,> 400,4,2,50,inactive,100,> 400,200,> 400,"MBC [18]: 100 µg/mL; MBC (Staphylococcus aureus): 200 µg/mL; viability at 72 h, 8 ug/ml [19]: 126%; MIC (Acinetobacter baumannii [12]): > 64 µg/mL; MIC [15]: 64 µg/mL"
C[Si]1(C)OB(O)c2ccc(F)c(F)c21,> 400,2,32,4,inactive,14,14,11 mm,33,2,inactive,3.12,16,8,50,12 mm,12.5,> 400,100,> 400,"viability at 72 h, 8 ug/ml [19]: 111%; MIC (Acinetobacter baumannii [12]): > 64 µg/mL; MIC [15]: 64 µg/mL; MBC [17]: 400 µg/mL"
C[Si]1(C)OB(O)c2ccc(Cl)c(Cl)c21,400,,64,8,inactive,,,28 mm,22,4,inactive,25,32,32,6.25,31 mm,6.25,> 400,25,> 400,MBC [18]: 50 µg/mL; MBC (Staphylococcus aureus): 100 µg/mL; MBC [17]: 400 µg/mL
C[Si]1(C)OB(O)c2cc3c(c(F)c21)COB3O,> 400,1,16,8,inactive,16,12,inactive,34,8,inactive,400,32,16,6.25,inactive,100,> 400,100,> 400,"MBC [18]: 400 µg/mL; MBC (Staphylococcus aureus): 400 µg/mL; viability at 72 h, 8 ug/ml [19]: 105%; MIC (Acinetobacter baumannii [12]): > 64 µg/mL; MIC [15]: 64 µg/mL"
C[Si]1(C)OB(O)c2ccc(Cl)cc21,400,,64,16,inactive,,,18 mm,33,4,inactive,25,32,16,25,15 mm,6.25,> 400,100,> 400,MBC [18]: 50 µg/mL; MBC (Staphylococcus aureus): 400 µg/mL; MBC [17]: 200 µg/mL
